Measurements pooled from the literature.
Each line is one published result; the experiments were not run side by side.
Read-out: metabolic stability
Host: human
Sample: liver microsomes

Compound | concentration | time | pH | microsomal CLint
Cc1cc(Nc2ccnc3ccc(-c4ccc(S(=O)(=O)N5CCOCC5)cc4)cc23)on1 | – | – | – | 69.8 µL/min/mg
COc1cc2[nH]c(C)c(-c3ccc(C(C)C)cc3)c(=O)c2cc1Cl | 1 µM | – | – | 34 µL/min/mg
O=C(C1CCSCC1)N1CC(=O)N2CCc3ccccc3[C@@H]2C1 | 0.1 µM | – | pH 7.4 | 28 µL/min/mg
c1ccc(-c2nc(N3CCOCC3)c3ccccc3n2)nc1 | – | – | – | 58 µL/min/mg
CCN(CC)CCNC(=O)c1c(C)[nH]c(/C=C2\C(=O)Nc3ccc(F)cc32)c1C | 1 µM | – | pH 7.4 | 19 µL/min/mg
COc1cc2[nH]c(C)c(-c3ccc(C(F)(F)F)cc3)c(=O)c2cc1Cl | 1 µM | – | – | < 7 µL/min/mg
COc1ccc(Nc2ccnc3ccc(-c4ccc(S(=O)(=O)N5CCOCC5)cc4)cc23)cc1C | – | – | – | 131 µL/min/mg
Cc1cc(Nc2ccc(C(F)(F)F)cc2)c2ccccc2n1 | – | – | – | 4.8 µL/min/mg
COc1cc2[nH]c(C)c(-c3ccc(CO)cc3)c(=O)c2cc1Cl | 1 µM | – | – | < 7 µL/min/mg
c1ccc(CN2CCN(c3nc(-c4ccccn4)nc4ccccc34)CC2)cc1 | – | – | – | 136 µL/min/mg
Cc1cc(Nc2ccc(C(F)(F)F)cc2)n2nc(C(F)(F)F)nc2n1 | 1 µM | – | pH 7.4 | < 6 µL/min/mg
Fc1ccc(Nc2c(-c3cc(Cl)ccn3)nc3ccccn23)cc1 | 3 µM | – | pH 7.4 | 160 µL/min/mg
COc1cc2[nH]c(C)c(-c3ccc(C)cc3)c(=O)c2cc1Cl | 1 µM | – | – | 21 µL/min/mg
O=C(Nc1ccnc(C(F)(F)F)c1)Nc1cccc2c1OC(F)(F)O2 | – | – | – | 14 µL/min/mg
CCOC(=O)c1c(-c2cc(F)cc(OC)c2)[nH]c2cc(OC)c(F)cc2c1=O | 19.8 µM | – | pH 7.4 | 50 µL/min/mg
C[C@H](C(=O)NC1Cc2ccccc2C1)c1ccc(F)cc1 | 1 µM | 1 h | – | 120 µL/min/mg
COc1ccc(-c2c(C)[nH]c3cc(OC)c(Cl)cc3c2=O)cc1 | 1 µM | – | – | < 7 µL/min/mg
CCc1nnc(Nc2ccnc3ccc(-c4ccc(S(=O)(=O)N5CCOCC5)cc4)cc23)s1 | – | – | – | 59.3 µL/min/mg
O=C(O)C1CCN(c2nc(-c3ccccn3)nc3ccccc23)C1 (centres unmarked) | – | – | – | 9 µL/min/mg
Clc1cccc(-c2c(-c3ccccn3)nc3n2CCC3)c1 | 3 µM | – | pH 7.4 | 140 µL/min/mg
C[C@H](C(=O)NC1Cc2ccccc2C1)c1ccccc1 | 1 µM | 1 h | – | 15 µL/min/mg
Fc1ccc(Nc2c(-c3ccccn3)nc3ccccn23)c(F)c1 | 3 µM | – | pH 7.4 | 96 µL/min/mg
CCOCCOc1ccnc2ccc(-c3ccc(S(=O)(=O)N4CCOCC4)cc3)cc12 | – | – | – | > 300 µL/min/mg
COc1cc2[nH]c(C)c(-c3ccc(N4CCN(C)CC4)nc3)c(=O)c2cc1Cl | 1 µM | – | – | 34 µL/min/mg

Compound | concentration | time | pH | microsomal CLint
CCn1nccc1Nc1ccnc2ccc(-c3ccc(S(=O)(=O)N4CCOCC4)cc3)cc12 | – | – | – | 134 µL/min/mg
O=C(Nc1ccc2c(c1)B(O)OC2)Nc1ccc(F)c(C(F)(F)F)c1 | – | – | – | 13 µL/min/mg
c1ccc(-c2nc(N3CCc4cccnc4C3)c3ccccc3n2)nc1 | – | – | – | 64 µL/min/mg
c1ccc(-c2nc3n(c2-c2cccnc2)CCC3)nc1 | 3 µM | – | pH 7.4 | 24 µL/min/mg
Cc1cccc(CNc2nc(-c3ccccn3)nc3ccccc23)n1 | – | – | – | 63 µL/min/mg
O=c1[nH]c(=S)n(Cc2ccc(Cl)cc2CNCC(F)(F)F)c2cc[nH]c12 | – | – | – | 8.2 µL/min/mg
COc1cc2[nH]c(C)c(-c3ccc(-c4ccccc4)cc3)c(=O)c2cc1Cl | 1 µM | – | – | 14 µL/min/mg
Cc1cnnc(Nc2ccnc3ccc(-c4ccc(S(=O)(=O)N5CCOCC5)cc4)cc23)c1 | – | – | – | 126 µL/min/mg
COc1cc2[nH]c(C)c(-c3ccc(OC(C)C)cc3)c(=O)c2cc1Cl | 1 µM | – | – | 8 µL/min/mg
Fc1ccc(Nc2c(-c3cccc(F)n3)nc3ccccn23)cc1 | 3 µM | – | pH 7.4 | 130 µL/min/mg
Cc1cnc(Nc2ccnc3ccc(-c4ccc(S(=O)(=O)N5CCOCC5)cc4)cc23)s1 | – | – | – | 76.3 µL/min/mg
COc1ccc2nc(-c3cc(N(C)C)ccn3)c(Nc3ccc(F)cc3)n2c1 | 3 µM | – | pH 7.4 | 120 µL/min/mg
N#CC1CCN(c2nc(-c3ccccn3)nc3ccccc23)CC1 | – | – | – | 45 µL/min/mg
C=CCn1c(=O)c2cnc(Nc3ccc(N4CCN(C)CC4)cc3)nc2n1-c1cccc(C(C)(C)O)n1 | – | – | – | 17 µL/min/mg
CCOc1ccc2ccc(=O)oc2c1 | 1 µM | – | pH 7.4 | 146 µL/min/mg
Cc1cc(Nc2ccc(S(F)(F)(F)(F)F)cc2)n2nc(C(F)(F)F)nc2n1 | 1 µM | – | pH 7.4 | < 6 µL/min/mg
c1ccc(-c2nc3n(c2-c2ccncc2)CCC3)nc1 | 3 µM | – | pH 7.4 | 26 µL/min/mg
O=C(N[C@H](Cc1ccccc1)C(=O)Nc1ccccc1N1CCS(=O)(=O)CC1)c1ccccc1F | 2 µM | 40 min | pH 7.4 | 1110 µL/min/mg
Cc1cc(Nc2ccc(S(F)(F)(F)(F)F)cc2)n2nc(C(C)(F)F)nc2n1 | 1 µM | – | pH 7.4 | < 6 µL/min/mg
CCn1cnc2c(N3CCC(c4ccccn4)C3)nc(-c3ccccn3)nc21 (centres unmarked) | – | – | – | 42 µL/min/mg
O=S(=O)(c1ccc(-c2ccc3nccc(Nc4cncs4)c3c2)cc1)N1CCOCC1 | – | – | – | 29.5 µL/min/mg
Cc1cccnc1CNc1nc(-c2ccccn2)nc2ccccc12 | – | – | – | 64 µL/min/mg
COc1cccnc1-c1nc2ccccn2c1Nc1ccc(F)cc1 | 3 µM | – | pH 7.4 | 19 µL/min/mg
